Reference: ChEMBL document CHEMBL1124291, “New actinomycin D analogues as superior chemotherapeutic agents against primary and advanced colon tumors and colon xenografts in nude mice” (J Med Chem, 1988)

Experiments:
Rattus norvegicus [1] = organism: Rattus norvegicus; test: DNA-cleaving ability expressed as % of closed circular pBR322 DNA cleaved […] conc 50 uM; format: functional
Method in brief: (§1)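 pBR322 DNA (200 μM nucleotides) in 10 mM Tris·HCl pH 7.8 and 50 mM NaCl, with 4 mM Na₂S₂O₄ and 100 μM FeCl₂. Incubated with drug for 1 h at 20 °C, kept air-saturated. Supercoiled and open-circular forms were separated by agarose gel electrophoresis, stained with ethidium bromide and quantitated by densitometry. % cleaved was calculated from the open- and closed-circular amounts.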

Rattus norvegicus [2] = organism: Rattus norvegicus; test: DNA-cleaving ability expressed as % of closed circular pBR322 DNA cleaved at 100 uM conc 100 uM; format: functional; method in brief: as §1
MC-38 [3] = test: Activity against advanced carcinoma C38 tumor in CDF1 Mice at dose 0.15 mg/kg measured as % inhibition of tumor; format: functional; conditions: Mus musculus
HT-29 [4] = test: 50% inhibition of incorporationf precursor [3H]thymidine into RNA HT-29 cell lines; format: functional, cell-based; conditions: Homo sapiens, HT-29, 2 h; in the assay text read “[14C]uridine” for “[3H]thymidine”
Method in brief: (§2)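 HT-29 colon carcinoma monolayers, 10^4 cells per well, five wells per concentration. Drug exposure lasted 2 h, with [³H]thymidine and [2-¹⁴C]uridine (0.5 μCi each) added for the last hour. Cells were washed, trypsinized, counted and precipitated onto glass-fiber filters with 10% TCA. Acid-precipitable radioactivity was measured. IC50 is the concentration inhibiting 50% of incorporation; data are averages of replicate experiments.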

MC-38 [5] = test: Mean survival time of treated / untreated group x100. (number of over 100-day survivors/number of total mice in the group) at a dose 1.20 mg/kg; format: functional, Mus musculus; conditions: dose 1.2 mg/kg
Method in brief: (§3)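 CDF1 mice were implanted sc on day 0 with colon 38 adenocarcinoma fragments (70 mg) and given iv drug on days 1, 5 and 9. %T/C = median survival of treated / untreated × 100. Number of mice surviving over 100 days / group total is given in parentheses.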

HT-29 [6] = test: 50% inhibition of incorporationf precursor [3H]thymidine into DNA HT-29 cell lines; format: functional, cell-based; conditions: Homo sapiens, HT-29, 2 h; method in brief: as §2
MC-38 [7] = test: Number of toxic deaths/number of mice in a group of non tumored mice treated in parallel with the tumor-bearing mice and observed for 100 days at a dose 0.30 mg/kg; value given as 0/9; format: functional, Mus musculus; conditions: dose 0.3 mg/kg
Method in brief: (§4)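 Non-tumored CDF1 mice were treated in parallel with colon 38 tumor-bearing mice: iv injections on days 1, 5 and 9, groups of nine. Deaths were counted over 100 days of observation and reported as toxic deaths / mice in group.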

MC-38 [8] = test: Number of toxic deaths/number of mice in a group of non tumored mice treated in parallel with the tumor-bearing mice and observed for 100 days at a dose 0.60 mg/kg; value given as 0/9; format: functional, Mus musculus; conditions: dose 0.6 mg/kg; method in brief: as §4
MC-38 [9] = test: Activity against advanced carcinoma C38 tumor in CDF1 Mice at dose 1.20 mg/kg measured as % inhibition of tumor; format: functional; conditions: Mus musculus
B16 [10] = test: in vivo Antitumor activity against B16 melanoma cells at dose 300 ug/Kg /inj measured as mean survival time (MST); format: functional, Mus musculus
Method in brief: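 B16 melanoma implanted ip on day 0 as 0.2 mL of a 1:5 (weight/volume) brei, in groups of nine BDF₁ mice; drugs given ip. MST is the median survival time in days, with the range of days of death of individual animals; % ILS is percent increase in life span, with survivors on day 65 over total injected.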

B16 [11] = test: In vivo antitumor activity against B16 melanoma cells at a optimal dose measured as %ILS (%increase life span) at a dose 300 micro g/Kg/inj; format: functional, Mus musculus
Method in brief: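 BDF1 mice in groups of nine were implanted ip on day 0 with 0.2 mL of 1:5 (w/v) B16 melanoma brei; drugs were given ip. Survival is reported as median survival time in days with range, and as %ILS, with survivors counted on day 65 out of total injected.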

MC-38 [12] = test: Number of toxic deaths/number of mice in a group of non tumored mice treated in parallel with the tumor-bearing mice and observed for 100 days at a dose 0.15 mg/kg; value given as 1/9; format: toxicity, organism-based; design: dose 0.15 mg/kg; conditions: mouse, in vivo, 2400 h; method in brief: as §4
MC-38 [13] = test: Activity against advanced carcinoma C38 tumor in CDF1 Mice at dose 0.30 mg/kg measured as % inhibition of tumor; format: functional; conditions: Mus musculus
P388 [14] = test: Antitumor activity in P388/ADR (adriamycin resistant), in male BDF1 mice measured as optimal dose at dose 0.10-0.8 mg/kg
Rattus norvegicus [15] = organism: Rattus norvegicus; test: The formation of adrenochrome from epinephrine in the absence of SOD(super oxide dismutase); format: functional
Method in brief: (§5)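 Drug-stimulated superoxide generation with rat liver microsomal enzymes and NADPH as cofactor. NADPH oxidation was read at 340 nm. Adrenochrome formed from epinephrine was read at 480 nm, with or without superoxide dismutase. % stimulation = [(drug-stimulated rate − basal rate)/basal rate] × 100. Values are mean ± standard error of triplicate analyses.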

MC-38 [16] = test: Mean survival time of treated / untreated group x100. (number of over 100-day survivors/number of total mice in the group) at a dose 0.60 mg/kg; format: functional, Mus musculus; conditions: dose 0.6 mg/kg; method in brief: as §3
Rattus norvegicus [17] = organism: Rattus norvegicus; test: The formation of adrenochrome from epinephrine in the presence of SOD(super oxide dismutase); + denotes ' Inhibited'; format: functional; method in brief: as §5
P388 (Mus musculus) = test: 50% inhibition of incorporation of precursor [3H]thymidine into DNA P388 cell lines; conditions: P388, 2 h
MC-38 [18] = test: Mean survival time of treated / untreated group x100. (number of over 100-day survivors/number of total mice in the group) at a dose 0.15 mg/kg; format: functional, Mus musculus; method in brief: as §3
Rattus norvegicus [19] = organism: Rattus norvegicus; test: Stimulation of NADPH oxidation in the presence of rat liver microsomes; format: functional; method in brief: as §5
P388 [20] = test: 50% inhibition of incorporation precursor [14C]uridine into RNA P388 cell lines; format: functional, cell-based; conditions: Mus musculus
MC-38 [21] = test: Activity against advanced carcinoma C38 tumor in CDF1 Mice at dose 0.60 mg/kg measured as % inhibition of tumor; format: functional; conditions: Mus musculus
MC-38 [22] = test: Mean survival time of treated / untreated group x100. (number of over 100-day survivors/number of total mice in the group) at a dose 0.30 mg/kg; format: functional, Mus musculus; conditions: dose 0.3 mg/kg; method in brief: as §3
P388 [23] = test: Antitumor activity in P388/S(AMD sensitive) in male BDF1 mice measured as optimal dose
MC-38 [24] = test: Number of toxic deaths/number of mice in a group of non tumored mice treated in parallel with the tumor-bearing mice and observed for 100 days at a dose 1. 20 mg/Kg; value given as 4/9; format: toxicity, cell-based; conditions: mouse, in vivo, 2400 h; method in brief: as §4

Molecule: BLEOMYCIN
- Activity (Rattus norvegicus [1]): 75%
- Activity (Rattus norvegicus [2]): > 85%

Molecule: Cc1c2oc3c(C)c4oc(-c5ccccc5)nc4c(C(=O)N[C@@H]4C(=O)N[C@H](C(C)C)C(=O)N5CCC[C@H]5C(=O)N(C)CC(=O)N(C)[C@@H](C(C)C)C(=O)O[C@@H]4C)c3nc-2c(C(=O)N[C@@H]2C(=O)N[C@H](C(C)C)C(=O)N3CCC[C@H]3C(=O)N(C)CC(=O)N(C)[C@@H](C(C)C)C(=O)O[C@@H]2C)c(N)c1=O
- inhibition in vivo at 0.15 mg/kg (MC-38 [3]): 29%
- IC50 (HT-29 [4]): 68 nM
- T/C (MC-38 [5]): 103%
- IC50 (HT-29 [6]): 580 nM
- Toxic deaths (MC-38 [7]): 0
- Toxic deaths (MC-38 [8]): 0
- inhibition in vivo at 1.2 mg/kg (MC-38 [9]): 88%
- MST (B16 [10]): 59
- ILS (B16 [11]): 103%
- Toxic deaths (MC-38 [12]): 1
- inhibition in vivo at 0.3 mg/kg (MC-38 [13]): 70%
- optimal dose (P388 [14]): 0.6 mg/kg
- Adrenochrome formation (Rattus norvegicus [15]): 18.8 nM min-1 (mg of protein)-1
- T/C (MC-38 [16]): 170%
- Adrenochrome formation (Rattus norvegicus [17]): Inhibited
- IC50 (P388 (Mus musculus)): 780 nM
- T/C (MC-38 [18]): 103%
- NADPH oxidation (nM min-1 (mg of protein)-1) (Rattus norvegicus [19]): 65
- IC50 (P388 [20]): 70 nM
- inhibition in vivo at 0.6 mg/kg (MC-38 [21]): 83%
- T/C (MC-38 [22]): 137%
- optimal dose (P388 [23]): 0.35 mg/kg
- Toxic deaths (MC-38 [24]): 4
